Screening results: PubChem, several laboratories
HNF4A DNA FP: change in binding of human HNF4 alpha to DNA; P41235; HNF4a-FITC DNA binding, fluorescence polarization, 1 h; activity change, % at 10 µM; 360,000 compounds, 0.3% hits; AID 1224865; in the data active = activity change above about 30%, passing the limit was not always enough
Target sequence (P41235 whole entry, looked up): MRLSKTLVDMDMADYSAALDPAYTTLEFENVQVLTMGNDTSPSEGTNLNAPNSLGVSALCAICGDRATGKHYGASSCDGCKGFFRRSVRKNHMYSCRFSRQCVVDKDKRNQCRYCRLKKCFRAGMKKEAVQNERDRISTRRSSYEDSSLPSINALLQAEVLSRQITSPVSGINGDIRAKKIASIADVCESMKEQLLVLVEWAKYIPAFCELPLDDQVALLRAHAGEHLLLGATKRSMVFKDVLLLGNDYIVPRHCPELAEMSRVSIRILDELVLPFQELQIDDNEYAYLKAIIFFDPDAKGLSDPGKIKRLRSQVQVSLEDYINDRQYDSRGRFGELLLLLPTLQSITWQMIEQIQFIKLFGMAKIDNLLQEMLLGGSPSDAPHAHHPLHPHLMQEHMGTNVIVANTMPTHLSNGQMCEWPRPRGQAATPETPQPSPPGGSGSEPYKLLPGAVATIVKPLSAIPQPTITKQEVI
PREPL inh: inhibitors of human prolyl oligopeptidase-like enzyme PREPL | Q4J6C6 | recombinant PREPL, fluorescence polarization activity-based probe | inhibition, % at 5.96 µM | 320,000 compounds, 0.68% hits; in the data active = inhibition above about 43%
Rpn11 inh: Rpn11 (human) deubiquitinase inhibition | O00487 | human 26S proteasome, Ub4-pepOG fluorescence polarization; 20S core pre-blocked with epoxomicin | inhibition, % at 20 µM | 360,000 compounds, 0.59% hits | AID 588493;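 active = inhibition at 20 µM, scaled to each plate's controls, above about 33%, limit read from the data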
TbMetRS inhib: blocks T. brucei methionyl-tRNA synthetase activity | inhibition, % at 11.9 µM | 360,000 compounds, 0.4% hits | purified T. brucei MetRS, ATP depletion, Kinase-Glo luminescence;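 active = inhibition above a per-plate cutoff of the control wells' mean inhibition plus 3 SD, cut at about 5.5% in these data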
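Dosing: 11.9 µM compound single dose, 0.9% DMSO; Assay system: purified T. brucei MetRS enzyme; Measured by: Kinase-Glo luciferase luminescence reporting remaining unconsumed ATP; Schedule: 15 min plus 2 h at 25 °C.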
Neddylation inh: inhibitors of human cullin neddylation. P61081+Q13564. TR-FRET cullin neddylation, biochemical. inhibition, % at 25 µM. 360,000 compounds, 0.58% hits; in the data active = inhibition above about 36%
CSN inh: CSN deneddylation inhibition; Q92905; Purified CSN, SCF-Nedd8-OG deneddylation, fluorescence polarization; inhibition, % at 12.5 µM; 360,000 compounds, 0.38% hits;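 active = pattern-corrected inhibition above about 35%, with an unprinted fluorescence ratio check between 0.5 and 1.5, limit read from the data, passing the limit was not always enough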
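Test system: purified human Csn5 enzyme expressed in HEK293T cells. Amount: 0.24 nM enzyme. Reagent: SCFSkp2-Nedd8OG substrate at 10 nM final. Schedule: 90 min incubation of compound, enzyme and substrate at room temperature. Detection: fluorescence polarization. Read-out: % inhibition of substrate cleavage by Csn5.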
Tb MetRS conf: confirmation of Trypanosoma brucei MetRS inhibitors; T. brucei MetRS enzyme, luminescence (ATP depletion); 1,400 compounds, 93% hits; inhibition, % at 11.9 µM; shares compounds with TbMetRS inhib; in the data active = inhibition above about 7%
Jurkat cytotox: kills Jurkat cells in T. brucei MetRS counterscreen | shares compounds with TbMetRS inhib | AID 624413 | inhibition, % at 8.3 µM | 1,400 compounds, 12% hits | Jurkat cells viability, ATP luminescence; in the data active = inhibition above about 15%
TbMetRS FP orth: T. brucei MetRS inhibition, orthogonal assay; inhibition, % at 11.9 µM; shares compounds with TbMetRS inhib; AID 651607; purified T. brucei MetRS, fluorescence polarization; 1,400 compounds, 44% hits; in the data active = inhibition above about 17%
Neddyl inh conf: confirmation of human cullin neddylation inhibitors; shares compounds with Neddylation inh; TR-FRET cullin neddylation biochemical assay; calls only at 25 µM; 1,800 compounds, 13% hits; in the data active = inhibition above about 40%;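 also: neddylation substrate is the cullin 1 ring ligase complex with SKP2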
CSN5 deneddyl: Csn5 (human) deneddylation inhibition, single-concentration validation; shares compounds with CSN inh; Csn5 deneddylation of SCF-Nedd8OG, fluorescence polarization, 90 min; inhibition, % at 16.6 µM; 540 compounds, 62% hits; AID 720654; in the data active = inhibition above about 50%
MMP2 cntr CSN: blocks human MMP-2 in a CSN deneddylation counter-screen; shares compounds with CSN inh; recombinant MMP-2, FRET substrate fluorescence, 60 min; inhibition, % at 16.6 µM; 540 compounds, 33% hits;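 active = corrected plate-normalized z-score of 5 or more, or -5 or less, or inhibition of 15% or more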
Thrombin counter: counter-screen for CSN deneddylation inhibitors: bovine thrombin inhibition; 540 compounds, 49% hits; AID 720656; inhibition, % at 16.6 µM; bovine thrombin cleavage of Ub4-pepOG, fluorescence polarization; shares compounds with CSN inh;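 active = inhibition at or above a set limit, with a fluorescence interference ratio between 0.5 and a set maximum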
Of the large screens only hits and unclear results are named; the others gave an inactive call (follow-up assays come after a bar, where shown). A selection: hits, their analogues and other compounds. The true share with any hit is near 2.4%.

Nc1ccc2c(O)cc(S(=O)(=O)O)cc2c1	CSN inh 35.9 (no result: PREPL inh) | CSN5 deneddyl 93.8 | MMP2 cntr CSN 16.1 | Thrombin counter inactive
C[C@H](O)[C@@H]1C(=O)N2CCc3c([nH]c4ccccc34)[C@@H]2C[C@@H]1N(C)Cc1ccc(Cl)cc1	TbMetRS inhib 87, Neddylation inh 44 (no result: PREPL inh) | Tb MetRS conf 104 | Jurkat cytotox inactive | TbMetRS FP orth 83 | Neddyl inh conf inactive
CCCCn1c(NC(=O)c2ccc(Br)o2)c(S(=O)(=O)c2ccccc2)c2nc3ccccc3nc21	TbMetRS inhib 6.0, CSN inh 48 | Tb MetRS conf 11 | Jurkat cytotox inactive | TbMetRS FP orth inactive | CSN5 deneddyl 101 | MMP2 cntr CSN inactive | Thrombin counter inactive
CCOc1ccc2[nH]c3c(NCCO)ncnc3c2c1	none (not shown: PREPL inh, Neddylation inh)
C[C@H](CO)N1C[C@H](C)[C@@H](CN(C)S(=O)(=O)c2ccccc2)Oc2c(NC(=O)c3ccncc3)cccc2C1=O	none
OC[C@@H]1CN(CCN2CCOCC2)C[C@H](n2cnc3c(NC4CCC4)ncnc32)O1	none (no result: PREPL inh)
Cn1c(=O)c2cc(NC(=O)CCc3ccccc3)ccc2n1-c1ccccc1F	none (not shown: PREPL inh, Neddylation inh)
CCC(=O)Nc1nnc(/C=C/c2ccccc2)s1	Neddylation inh 47 | Neddyl inh conf inactive
COc1ccc(OC)c(NC(=O)COC(=O)CCNc2ccccc2OC)c1	none
CN(C)c1ccc(-c2[nH][nH]c(=O)c2NC(=O)c2ccccn2)cc1	TbMetRS inhib 28, Neddylation inh 45 (no result: PREPL inh) | Tb MetRS conf inactive | Jurkat cytotox inactive | TbMetRS FP orth inactive | Neddyl inh conf inactive
Cn1cc(C(=O)c2ccc(Cl)cc2Cl)cc1C(=O)O	none
COC(=O)c1cc(-c2ccc(Cl)cc2Cl)n[nH]1	TbMetRS inhib 12 | Tb MetRS conf 29 | Jurkat cytotox inactive | TbMetRS FP orth 18
CCn1c(NCc2cc(OC)ccc2OC)nc2ccccc21	TbMetRS inhib 9.8 | Tb MetRS conf 20 | Jurkat cytotox inactive | TbMetRS FP orth inactive
Cc1cccc(NC(=O)Cn2c(/C=C/c3ccccc3)nc3ccccc32)c1	TbMetRS inhib 10 (not shown: Neddylation inh) | Tb MetRS conf 19 | Jurkat cytotox inactive | TbMetRS FP orth inactive
COc1ccc(CN=C2Nc3ccccc3CS2)cc1	TbMetRS inhib 7.7 | Tb MetRS conf 25 | Jurkat cytotox inactive | TbMetRS FP orth inactive
CCN1/C(=C2/OC(=S)N(C)C2=O)Sc2ccccc21	none (no result: PREPL inh)
CN(CCc1nc2ccc(Cl)cc2[nH]1)Cc1nc(CC2CC2)no1	TbMetRS inhib 42 | Tb MetRS conf 62 | Jurkat cytotox inactive | TbMetRS FP orth 28
COC(=O)c1cccc(N2C(=O)C[C@](Sc3ccc(C)cc3)(C(=O)OC)[C@H]2c2ccccc2)c1	none (no result: PREPL inh, Rpn11 inh)
